# Results taken from ChEMBL document CHEMBL3351225, “Design, synthesis, and structure-activity and structure-pharmacokinetic relationship studies of novel [6,6,5] tricyclic fused oxazolidinones leading to the discovery of a potent, selective, and orally bioavailable FXa inhibitor” (J Med Chem, 2014).
# Target: Coagulation factor XI (Homo sapiens, UniProt P03951)
# Test: Inhibition of human factor 11a using S-2366 chromogenic substrate
# Details: not given
# In short: (§1)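 Human enzyme and inhibitor were premixed and preincubated, then the chromogenic substrate was added. Substrate levels: 300 μM S-2765 (FXa, trypsin); 200 μM S-2366 (FIIa); 2 mM S-2366 (FVIIa, FXIa). pNA release was monitored continuously at 405 nm for 20 min at 37 °C. IC50 was obtained by nonlinear regression.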
# Sequence of Coagulation factor XI (P03951 19-387 limits assumed): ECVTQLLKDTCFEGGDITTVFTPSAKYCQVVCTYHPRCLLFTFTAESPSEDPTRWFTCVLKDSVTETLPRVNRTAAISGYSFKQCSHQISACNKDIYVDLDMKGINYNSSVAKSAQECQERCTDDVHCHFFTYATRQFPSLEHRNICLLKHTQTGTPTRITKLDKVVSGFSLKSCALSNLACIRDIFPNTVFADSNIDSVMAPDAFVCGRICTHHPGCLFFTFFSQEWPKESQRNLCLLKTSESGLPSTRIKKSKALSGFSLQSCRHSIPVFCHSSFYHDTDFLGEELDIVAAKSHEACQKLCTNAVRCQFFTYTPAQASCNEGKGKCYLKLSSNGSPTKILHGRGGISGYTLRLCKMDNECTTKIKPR
# Sequence of Coagulation factor XI (P03951 388-625 limits assumed): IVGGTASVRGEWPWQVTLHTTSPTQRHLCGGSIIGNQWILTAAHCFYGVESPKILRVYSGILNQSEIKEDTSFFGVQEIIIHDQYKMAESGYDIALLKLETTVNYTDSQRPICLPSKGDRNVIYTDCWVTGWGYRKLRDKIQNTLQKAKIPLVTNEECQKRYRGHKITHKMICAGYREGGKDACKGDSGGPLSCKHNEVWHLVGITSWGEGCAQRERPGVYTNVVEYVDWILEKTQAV
row,Compound,IC50
1,O=C(NC[C@@H]1OC(=O)N2c3ccc(N4CCOCC4=O)cc3CC[C@@H]12)c1ccc(Cl)s1,> 100000 nM

# Target: T1, Coagulation factor VII (Homo sapiens, UniProt P08709)
# T1 sequence (P08709 whole entry): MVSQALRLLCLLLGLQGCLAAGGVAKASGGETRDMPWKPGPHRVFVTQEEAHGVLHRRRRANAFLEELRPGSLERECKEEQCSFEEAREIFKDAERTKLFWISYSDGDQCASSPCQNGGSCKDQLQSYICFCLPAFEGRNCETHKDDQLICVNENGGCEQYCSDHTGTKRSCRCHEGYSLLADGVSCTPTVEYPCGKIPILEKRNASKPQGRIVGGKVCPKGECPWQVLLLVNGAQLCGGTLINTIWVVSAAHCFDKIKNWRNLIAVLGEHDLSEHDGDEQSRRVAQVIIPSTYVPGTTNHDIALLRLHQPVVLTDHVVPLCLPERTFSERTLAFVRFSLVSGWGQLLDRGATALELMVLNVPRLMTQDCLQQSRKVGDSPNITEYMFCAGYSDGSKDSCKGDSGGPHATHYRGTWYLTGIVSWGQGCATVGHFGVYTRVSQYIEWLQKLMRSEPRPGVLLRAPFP
# Test: Inhibition of human factor 7a using S-2366 chromogenic substrate
# Details: not given
# In short: as §1
row,Compound,IC50
1,O=C(NC[C@@H]1OC(=O)N2c3ccc(N4CCOCC4=O)cc3CC[C@@H]12)c1ccc(Cl)s1,> 100000 nM

# Target: Coagulation factor IX (Homo sapiens, UniProt P00740)
# Sequence (P00740 47-191 limits assumed): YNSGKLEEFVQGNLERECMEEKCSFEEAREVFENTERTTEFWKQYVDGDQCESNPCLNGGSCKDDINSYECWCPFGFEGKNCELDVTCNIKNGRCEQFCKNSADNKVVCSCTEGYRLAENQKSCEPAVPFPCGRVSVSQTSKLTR
# Sequence (P00740 227-461 limits assumed): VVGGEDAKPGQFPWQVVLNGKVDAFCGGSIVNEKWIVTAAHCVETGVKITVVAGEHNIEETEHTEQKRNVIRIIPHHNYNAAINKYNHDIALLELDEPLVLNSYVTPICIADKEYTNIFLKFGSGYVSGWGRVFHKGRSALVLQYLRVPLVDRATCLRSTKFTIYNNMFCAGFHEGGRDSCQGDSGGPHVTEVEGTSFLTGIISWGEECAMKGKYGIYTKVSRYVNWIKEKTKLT
# Test: Inhibition of human factor 9a using CH3SO2-(D)CHG Gly-Arg-pNA, Biophen-CS51 chromogenic substrate
# Details: not given
row,Compound,IC50
1,O=C(NC[C@@H]1OC(=O)N2c3ccc(N4CCOCC4=O)cc3CC[C@@H]12)c1ccc(Cl)s1,> 100000 nM

# Tested on: not listed separately
# Test: AUC (0 to infinity) in Sprague-Dawley rat at 3 mg/kg, iv
# Assay type: ADME, organism-based
# Design: time infinity, dose 3 mg/kg, route intravenous
# Details: plasma
# In short: (§2)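 Male Sprague-Dawley rats, 200−220 g, four per group. Vehicle was 5% DMSO + 5% Tween-80 in 90% saline. The reference drug was given in 10% DMSO + 10% Tween-80 + 80% PEG400 (40% solution in saline). Serial retrobulbar vein samples were quantified by LC-MS. Parameters came from noncompartmental analysis of mean plasma concentrations.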
row,Compound,AUC(0-inf)
1,O=C(NC[C@@H]1OC(=O)N2c3ccc(N4CCOCC4=O)cc3CC[C@@H]12)c1ccc(Cl)s1,20400 ng·h/mL
2,O=C(NC[C@@H]1OC(=O)N2c3ccc(N4CCOCC4=O)cc3S(=O)(=O)C[C@@H]12)c1ccc(Cl)s1,6120 ng·h/mL
3,NS(=O)(=O)c1ccccc1-c1ccc2c(c1)OC[C@H]1[C@H](CNC(=O)c3ccc(Cl)s3)OC(=O)N21,12200 ng·h/mL

# Target: Prothrombin (Homo sapiens, UniProt P00734)
# Test: Inhibition of human factor 2a using L-pyro-Glu-Pro-ArgpNA, S-2366 chromogenic substrate
# Details: not given
# In short: as §1
row,Compound,IC50
1,O=C(NC[C@@H]1OC(=O)N2c3ccc(N4CCOCC4=O)cc3CC[C@@H]12)c1ccc(Cl)s1,> 100000 nM

# Tested on: Plasma
# Test: Anticoagulant activity in citrated rabbit plasma assessed as activated partial thromboplastin time preincubated for 10 mins at 37 degC by coagulometry
# Assay type: functional, Oryctolagus cuniculus
# Details: not given
# In short: (§3)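 Test compound or DMSO added to citrated rabbit plasma (3.8% sodium citrate, 10:90 v/v) and preincubated 10 min at 37 °C. PT and aPTT clotting times measured on a coagulometer with commercial kits. Activity expressed as the concentration needed to double plasma clotting time (CT2, μM).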
row,Compound,2aPTT
1,O=C(NC[C@@H]1OC(=O)N2c3ccc(N4CCOCC4=O)cc3CC[C@@H]12)c1ccc(Cl)s1,0.33 µM
2,O=C(NC[C@@H]1OC(=O)N2c3ccc(N4CCCCC4=O)cc3SC[C@@H]12)c1ccc(Cl)s1,0.62 µM
3,O=C(NC[C@@H]1OC(=O)N2c3ccc(N4CCOCC4=O)cc3S(=O)(=O)C[C@@H]12)c1ccc(Cl)s1,0.76 µM
4,NS(=O)(=O)c1ccccc1-c1ccc2c(c1)OC[C@H]1[C@H](CNC(=O)c3ccc(Cl)s3)OC(=O)N21,4.86 µM
5,O=C(NC[C@@H]1OC(=O)N2c3ccc(N4CCOCC4=O)cc3OC[C@@H]12)c1ccc(Cl)cc1,0.93 µM

# Tested on: not listed separately
# Test: Cmax in Sprague-Dawley rat at 10 mg/kg, po
# Assay type: ADME, organism-based
# Design: dose 10 mg/kg, route oral
# Details: in vivo
# In short: as §2
row,Compound,Cmax
1,O=C(NC[C@@H]1OC(=O)N2c3ccc(N4CCOCC4=O)cc3CC[C@@H]12)c1ccc(Cl)s1,3020 ng/mL
2,O=C(NC[C@@H]1OC(=O)N2c3ccc(N4CCOCC4=O)cc3S(=O)(=O)C[C@@H]12)c1ccc(Cl)s1,917 ng/mL
3,NS(=O)(=O)c1ccccc1-c1ccc2c(c1)OC[C@H]1[C@H](CNC(=O)c3ccc(Cl)s3)OC(=O)N21,3630 ng/mL

# Tested on: Plasma
# Test: Anticoagulant activity in citrated rabbit plasma assessed as drug concentration required to double plasma clotting time preincubated for 10 mins at 37 degC by coagulometry
# Assay type: functional, Oryctolagus cuniculus
# Details: not given
# In short: as §3
row,Compound,Activity
1,O=C(NC[C@@H]1OC(=O)N2c3ccc(N4CCOCC4=O)cc3CC[C@@H]12)c1ccc(Cl)s1,0.37 µM
2,O=C(NC[C@@H]1OC(=O)N2c3ccc(N4CCCCC4=O)cc3SC[C@@H]12)c1ccc(Cl)s1,0.64 µM
3,O=C(NC[C@@H]1OC(=O)N2c3ccc(N4CCOCC4=O)cc3S(=O)(=O)C[C@@H]12)c1ccc(Cl)s1,0.47 µM
4,NS(=O)(=O)c1ccccc1-c1ccc2c(c1)OC[C@H]1[C@H](CNC(=O)c3ccc(Cl)s3)OC(=O)N21,4.58 µM
5,O=C(NC[C@@H]1OC(=O)N2c3ccc(N4CCOCC4=O)cc3OC[C@@H]12)c1ccc(Cl)cc1,1.06 µM

# Target: Coagulation factor X (Homo sapiens, UniProt P00742)
# Sequence (P00742 41-179 limits assumed): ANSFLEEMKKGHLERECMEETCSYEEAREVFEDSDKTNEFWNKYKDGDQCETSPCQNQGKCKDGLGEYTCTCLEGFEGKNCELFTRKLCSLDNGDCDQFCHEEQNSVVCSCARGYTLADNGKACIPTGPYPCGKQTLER
# Sequence (P00742 235-488 limits assumed): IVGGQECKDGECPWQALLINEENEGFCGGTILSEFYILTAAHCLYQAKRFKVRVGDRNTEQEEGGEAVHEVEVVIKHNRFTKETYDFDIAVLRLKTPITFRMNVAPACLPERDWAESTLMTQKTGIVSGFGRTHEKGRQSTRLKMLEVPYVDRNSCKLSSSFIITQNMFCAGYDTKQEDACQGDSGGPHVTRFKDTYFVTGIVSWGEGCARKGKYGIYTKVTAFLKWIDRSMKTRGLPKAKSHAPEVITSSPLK
# Test: Inhibition of human factor 10a using N-Z-D-Arg-Gly-Arg-pNA, S-2765 chromogenic substrate
# Details: not given
row,Compound,IC50
1,O=C(NC[C@@H]1OC(=O)N2c3ccc(N4CCOCC4=O)cc3CC[C@@H]12)c1ccc(Cl)s1,4.71 nM
2,O=C(NC[C@@H]1OC(=O)N2c3ccc(N4CCCCC4=O)cc3NC[C@@H]12)c1ccc(Cl)s1,15.2 nM
3,O=C(NC[C@@H]1OC(=O)N2c3ccc(N4CCOC4=O)cc3OC[C@@H]12)c1ccc(Cl)s1,730 nM
4,CC(=O)N(C)c1ccc2c(c1)OC[C@H]1[C@H](CNC(=O)c3ccc(Cl)s3)OC(=O)N21,87.2 nM
5,O=C(NC[C@@H]1OC(=O)N2c3ccc(N4CCOCC4=O)cc3OC[C@@H]12)c1cc(Cl)c(Cl)s1,8080 nM
6,O=C(NC[C@@H]1OC(=O)N2c3ccc(N4CCOCC4=O)cc3OC[C@@H]12)C(Cl)Cl,52700 nM
7,O=C(NC[C@@H]1OC(=O)N2c3ccc(N4CCOCC4=O)cc3OC[C@@H]12)c1cc2cccc(Cl)c2s1,> 100000 nM
8,CCN1CCN(c2ccc3c(c2)OC[C@H]2[C@H](CNC(=O)c4ccc(Cl)s4)OC(=O)N32)C(=O)C1,15800 nM
9,O=C(NC[C@@H]1OC(=O)N2c3ccc(N4CCCCC4=O)cc3SC[C@@H]12)c1ccc(Cl)s1,4.89 nM
10,O=C(NC[C@@H]1OC(=O)N2c3ccc(N4CCOCC4=O)cc3S(=O)(=O)C[C@@H]12)c1ccc(Cl)s1,17.4 nM
11,NS(=O)(=O)c1ccccc1-c1ccc2c(c1)OC[C@H]1[C@H](CNC(=O)c3ccc(Cl)s3)OC(=O)N21,60.6 nM
12,O=C(NC[C@@H]1OC(=O)N2c3ccc(N4CCOCC4=O)cc3OC[C@@H]12)c1ccc(Cl)cc1,160 nM

# Tested on: not listed separately
# Test: Elimination half life in Sprague-Dawley rat at 3 mg/kg, iv
# Assay type: ADME, organism-based
# Design: dose 3 mg/kg, route intravenous
# Details: in vivo, read-out: beta t1/2 (converted)
# In short: as §2
row,Compound,half-life
1,O=C(NC[C@@H]1OC(=O)N2c3ccc(N4CCOCC4=O)cc3CC[C@@H]12)c1ccc(Cl)s1,0.74 h
2,O=C(NC[C@@H]1OC(=O)N2c3ccc(N4CCOCC4=O)cc3S(=O)(=O)C[C@@H]12)c1ccc(Cl)s1,0.54 h
3,NS(=O)(=O)c1ccccc1-c1ccc2c(c1)OC[C@H]1[C@H](CNC(=O)c3ccc(Cl)s3)OC(=O)N21,1.38 h

# Tested on: not listed separately
# Test: Elimination half life in Sprague-Dawley rat at 10 mg/kg, po
# Assay type: ADME, organism-based
# Design: dose 10 mg/kg, route oral
# Details: in vivo, read-out: beta t1/2 (converted)
# In short: as §2
row,Compound,half-life
1,O=C(NC[C@@H]1OC(=O)N2c3ccc(N4CCOCC4=O)cc3CC[C@@H]12)c1ccc(Cl)s1,3.54 h
2,O=C(NC[C@@H]1OC(=O)N2c3ccc(N4CCOCC4=O)cc3S(=O)(=O)C[C@@H]12)c1ccc(Cl)s1,2.14 h
3,NS(=O)(=O)c1ccccc1-c1ccc2c(c1)OC[C@H]1[C@H](CNC(=O)c3ccc(Cl)s3)OC(=O)N21,1.65 h

# Tested on: not listed separately
# Test: Volume of distribution at steady state in Sprague-Dawley rat at 3 mg/kg, iv
# Assay type: ADME, organism-based
# Design: dose 3 mg/kg, route intravenous
# Details: in vivo, read-out: Vdss
# In short: as §2
row,Compound,Vd
1,O=C(NC[C@@H]1OC(=O)N2c3ccc(N4CCOCC4=O)cc3CC[C@@H]12)c1ccc(Cl)s1,0.144 L/kg
2,O=C(NC[C@@H]1OC(=O)N2c3ccc(N4CCOCC4=O)cc3S(=O)(=O)C[C@@H]12)c1ccc(Cl)s1,0.154 L/kg
3,NS(=O)(=O)c1ccccc1-c1ccc2c(c1)OC[C@H]1[C@H](CNC(=O)c3ccc(Cl)s3)OC(=O)N21,0.35 L/kg

# Target: Trypsin (Homo sapiens, UniProt P07477+P07478+P35030)
# Test: Inhibition of human trypsin using N-Z-D-Arg-Gly-Arg-pNA, S-2765 chromogenic substrate
# Assay type: protein assay
# Details: not given
# In short: as §1
row,Compound,IC50
1,O=C(NC[C@@H]1OC(=O)N2c3ccc(N4CCOCC4=O)cc3CC[C@@H]12)c1ccc(Cl)s1,> 100000 nM

# Tested on: not listed separately
# Test: AUC (0 to infinity) in Sprague-Dawley rat at 10 mg/kg, po
# Assay type: ADME, organism-based
# Design: time infinity, dose 10 mg/kg, route oral
# Details: plasma
# In short: as §2
row,Compound,AUC(0-inf)
1,O=C(NC[C@@H]1OC(=O)N2c3ccc(N4CCOCC4=O)cc3CC[C@@H]12)c1ccc(Cl)s1,14200 ng·h/mL
2,O=C(NC[C@@H]1OC(=O)N2c3ccc(N4CCOCC4=O)cc3S(=O)(=O)C[C@@H]12)c1ccc(Cl)s1,1540 ng·h/mL
3,NS(=O)(=O)c1ccccc1-c1ccc2c(c1)OC[C@H]1[C@H](CNC(=O)c3ccc(Cl)s3)OC(=O)N21,12300 ng·h/mL

# Tested on: not listed separately
# Test: Oral bioavailability in Sprague-Dawley rat at 10 mg/kg
# Assay type: ADME, organism-based
# Details: in vivo
# In short: as §2
row,Compound,bioavailability
1,O=C(NC[C@@H]1OC(=O)N2c3ccc(N4CCOCC4=O)cc3CC[C@@H]12)c1ccc(Cl)s1,20.4%
2,O=C(NC[C@@H]1OC(=O)N2c3ccc(N4CCOCC4=O)cc3S(=O)(=O)C[C@@H]12)c1ccc(Cl)s1,7.3%
3,NS(=O)(=O)c1ccccc1-c1ccc2c(c1)OC[C@H]1[C@H](CNC(=O)c3ccc(Cl)s3)OC(=O)N21,29%

# Tested on: not listed separately
# Test: Plasma clearance in Sprague-Dawley rat at 3 mg/kg, iv
# Assay type: ADME, organism-based
# Design: dose 3 mg/kg, route intravenous
# Details: not given
# In short: as §2
row,Compound,clearance
1,O=C(NC[C@@H]1OC(=O)N2c3ccc(N4CCOCC4=O)cc3CC[C@@H]12)c1ccc(Cl)s1,2.48 mL/min/kg
2,O=C(NC[C@@H]1OC(=O)N2c3ccc(N4CCOCC4=O)cc3S(=O)(=O)C[C@@H]12)c1ccc(Cl)s1,8.22 mL/min/kg
3,NS(=O)(=O)c1ccccc1-c1ccc2c(c1)OC[C@H]1[C@H](CNC(=O)c3ccc(Cl)s3)OC(=O)N21,4.22 mL/min/kg

# Tested on: not listed separately
# Test: Tmax in Sprague-Dawley rat at 10 mg/kg, po
# Assay type: ADME, organism-based
# Design: dose 10 mg/kg, route oral
# Details: in vivo
# In short: as §2
row,Compound,Tmax
1,O=C(NC[C@@H]1OC(=O)N2c3ccc(N4CCOCC4=O)cc3CC[C@@H]12)c1ccc(Cl)s1,2.3 h
2,O=C(NC[C@@H]1OC(=O)N2c3ccc(N4CCOCC4=O)cc3S(=O)(=O)C[C@@H]12)c1ccc(Cl)s1,0.38 h
3,NS(=O)(=O)c1ccccc1-c1ccc2c(c1)OC[C@H]1[C@H](CNC(=O)c3ccc(Cl)s3)OC(=O)N21,1 h
